# Results: ChEMBL document CHEMBL2074545, “Transport of bile acids, sulfated steroids, estradiol 17-beta-D-glucuronide, and leukotriene C4 by human multidrug resistance protein 8 (ABCC11)” (Mol Pharmacol, 2004)
# Key:
# [1] = target: ATP-binding cassette sub-family C member 11 (Homo sapiens) (UniProt Q96J66); assay: TP_TRANSPORTER: inhibition of Estradiol-17beta-D-glucuronide uptake by cGMP at a concentration of 10 uM in membrane vesicle from MRP8-expressing LLC-PK1 cells; type: functional, cell membranes; design: scale not given: the % may be the effect or the level left
# Sequence of ATP-binding cassette sub-family C member 11 (Homo sapiens) (Q96J66 whole entry): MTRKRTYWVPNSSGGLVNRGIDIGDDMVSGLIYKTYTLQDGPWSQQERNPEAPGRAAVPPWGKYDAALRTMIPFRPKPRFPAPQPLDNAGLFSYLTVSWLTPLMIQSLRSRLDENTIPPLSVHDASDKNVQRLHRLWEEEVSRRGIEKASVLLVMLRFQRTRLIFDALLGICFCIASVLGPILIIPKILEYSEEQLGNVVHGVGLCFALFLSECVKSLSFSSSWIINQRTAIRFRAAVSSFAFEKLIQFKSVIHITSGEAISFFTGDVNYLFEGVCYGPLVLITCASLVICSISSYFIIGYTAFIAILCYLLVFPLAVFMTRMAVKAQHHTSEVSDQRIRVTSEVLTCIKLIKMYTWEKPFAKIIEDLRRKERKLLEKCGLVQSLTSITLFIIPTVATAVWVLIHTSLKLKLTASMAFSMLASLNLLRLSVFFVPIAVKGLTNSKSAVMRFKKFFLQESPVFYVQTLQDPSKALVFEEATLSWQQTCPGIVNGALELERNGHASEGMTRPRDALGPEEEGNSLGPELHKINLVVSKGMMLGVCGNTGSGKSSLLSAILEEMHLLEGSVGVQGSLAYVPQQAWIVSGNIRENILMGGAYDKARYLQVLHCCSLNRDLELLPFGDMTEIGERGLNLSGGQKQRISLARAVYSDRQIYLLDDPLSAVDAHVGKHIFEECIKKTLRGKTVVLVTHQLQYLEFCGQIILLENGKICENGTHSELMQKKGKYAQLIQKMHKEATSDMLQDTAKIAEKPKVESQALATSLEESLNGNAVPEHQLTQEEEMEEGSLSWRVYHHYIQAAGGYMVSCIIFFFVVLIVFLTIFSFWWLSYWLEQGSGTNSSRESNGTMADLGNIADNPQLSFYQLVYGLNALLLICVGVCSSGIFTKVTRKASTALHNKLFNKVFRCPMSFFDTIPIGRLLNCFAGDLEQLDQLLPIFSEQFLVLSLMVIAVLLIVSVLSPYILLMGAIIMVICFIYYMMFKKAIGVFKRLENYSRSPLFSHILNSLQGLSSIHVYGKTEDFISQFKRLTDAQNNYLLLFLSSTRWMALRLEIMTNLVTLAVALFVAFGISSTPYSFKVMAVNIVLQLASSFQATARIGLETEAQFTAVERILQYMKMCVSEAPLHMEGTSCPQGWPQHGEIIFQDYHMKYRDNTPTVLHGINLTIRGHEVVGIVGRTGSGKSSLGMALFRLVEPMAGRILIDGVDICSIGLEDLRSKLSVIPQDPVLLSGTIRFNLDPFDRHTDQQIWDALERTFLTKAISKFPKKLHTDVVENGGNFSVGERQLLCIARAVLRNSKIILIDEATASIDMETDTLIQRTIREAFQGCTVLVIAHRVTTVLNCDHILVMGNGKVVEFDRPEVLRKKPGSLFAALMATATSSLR
# Summary of the method: (§1)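 Vesicles (10 µg) from LLC-PK1-MRP8-3 cells incubated 10 min at 37°C with 1 µM [3H]E217βG plus modulator, in 0.25 M sucrose, 10 mM Tris-HCl pH 7.4, 10 mM MgCl2, creatine phosphate/creatine kinase, with 4 mM ATP or 4 mM AMP. Rapid filtration, scintillation counting. ATP-dependent uptake (ATP minus AMP) expressed as % of modulator-free uptake. At least three measurements, each in duplicate.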
# [2] = target: ATP-binding cassette sub-family C member 11 (Homo sapiens) (UniProt Q96J66); assay: TP_TRANSPORTER: inhibition of Estradiol-17beta-D-glucuronide uptake by Glycocholate at a concentration of 10 uM in membrane vesicle from MRP8-expressing LLC-PK1 cells; type: functional, cell membranes; design: scale not given: the % may be the effect or the level left; summary of the method: as §1
# [3] = target: ATP-binding cassette sub-family C member 11 (Homo sapiens) (UniProt Q96J66); assay: TP_TRANSPORTER: inhibition of Estradiol-17beta-D-glucuronide uptake by 2,4-dinitrophenyl-S-glutathione at a concentration of 10 uM in membrane vesicle from MRP8-expressing LLC-PK1 cells; type: functional, cell membranes; design: scale not given: the % may be the effect or the level left; summary of the method: as §1
# [4] = target: ATP-binding cassette sub-family C member 11 (Homo sapiens) (UniProt Q96J66); assay: TP_TRANSPORTER: inhibition of Estradiol-17beta-D-glucuronide uptake by Sildenifil at a concentration of 10 uM in membrane vesicle from MRP8-expressing LLC-PK1 cells; type: functional, cell membranes; design: scale not given: the % may be the effect or the level left; summary of the method: as §1
# [5] = tested on: C[C@]12CC[C@H](OS(=O)(=O)O)CC1=CC[C@@H]1[C@@H]2CC[C@]2(C)C(=O)CC[C@@H]12; conditions: LLC-PK1; Membrane vesicle
# [6] = tested on: CN(Cc1cnc2nc(N)nc(N)c2n1)c1ccc(C(=O)N[C@@H](CCC(=O)O)C(=O)O)cc1; conditions: LLC-PK1; Membrane vesicle
# [7] = tested on: C[C@]12CC[C@@H]3c4ccc(O)cc4CC[C@H]3[C@@H]1CC[C@@H]2O[C@@H]1O[C@H](C(=O)O)[C@@H](O)[C@H](O)[C@H]1O; conditions: LLC-PK1; Membrane vesicle
# [8] = target: ATP-binding cassette sub-family C member 11 (Homo sapiens) (UniProt Q96J66); assay: TP_TRANSPORTER: inhibition of Estradiol-17beta-D-glucuronide uptake by Indomethacin at a concentration of 10 uM in membrane vesicle from MRP8-expressing LLC-PK1 cells; type: functional, cell membranes; design: scale not given: the % may be the effect or the level left; summary of the method: as §1
# [9] = target: ATP-binding cassette sub-family C member 11 (Homo sapiens) (UniProt Q96J66); assay: TP_TRANSPORTER: inhibition of Estradiol-17beta-D-glucuronide uptake by Dehydroepiandrosterone-3-sulfate at a concentration of 10 uM in membrane vesicle from MRP8-expressing LLC-PK1 cells; type: functional, cell membranes; design: scale not given: the % may be the effect or the level left; summary of the method: as §1
# [10] = target: ATP-binding cassette sub-family C member 11 (Homo sapiens) (UniProt Q96J66); assay: TP_TRANSPORTER: inhibition of Estradiol-17beta-D-glucuronide uptake by Leukotrien C4 at a concentration of 1 uM in membrane vesicle from MRP8-expressing LLC-PK1 cells; type: functional, cell membranes; design: scale not given: the % may be the effect or the level left; summary of the method: as §1
# [11] = target: ATP-binding cassette sub-family C member 11 (Homo sapiens) (UniProt Q96J66); assay: TP_TRANSPORTER: inhibition of Estradiol-17beta-D-glucuronide uptake by Probenecid at a concentration of 10 uM in membrane vesicle from MRP8-expressing LLC-PK1 cells; type: functional, cell membranes; design: scale not given: the % may be the effect or the level left; summary of the method: as §1
# [12] = target: ATP-binding cassette sub-family C member 11 (Homo sapiens) (UniProt Q96J66); assay: TP_TRANSPORTER: inhibition of Estradiol-17beta-D-glucuronide uptake by Glycolithocholate at a concentration of 10 uM in membrane vesicle from MRP8-expressing LLC-PK1 cells; type: functional, cell membranes; design: scale not given: the % may be the effect or the level left; summary of the method: as §1
# [13] = target: ATP-binding cassette sub-family C member 11 (Homo sapiens) (UniProt Q96J66); assay: TP_TRANSPORTER: inhibition of Estradiol-17beta-D-glucuronide uptake by MK-571 at a concentration of 10 uM in membrane vesicle from MRP8-expressing LLC-PK1 cells; type: functional, cell membranes; design: scale not given: the % may be the effect or the level left; summary of the method: as §1
# Sequence of ATP-binding cassette sub-family C member 11 (Homo sapiens), Q96J66 (Q96J66 whole entry): as above
compound,measurement,setting,value
Nc1nc2c(ncn2[C@@H]2O[C@@H]3COP(=O)(O)O[C@H]3[C@H]2O)c(=O)[nH]1,Activity,[1],73%
C[C@H](CCC(=O)NCC(=O)O)[C@H]1CC[C@H]2[C@@H]3[C@H](O)C[C@@H]4C[C@H](O)CC[C@]4(C)[C@H]3C[C@H](O)[C@]12C,Activity,[2],62%
N[C@@H](CCC(=O)N[C@H](CSc1ccc([N+](=O)[O-])cc1[N+](=O)[O-])C(=O)NCC(=O)O)C(=O)O,Activity,[3],17%
CCCc1nn(C)c2c(=O)[nH]c(-c3cc(S(=O)(=O)N4CCN(C)CC4)ccc3OCC)nc12,Activity,[4],79%
"ATP-binding cassette sub-family C member 11 (Homo sapiens), Q96J66",Km,[5],13 µM
same,Km,[6],957 µM
same,Km,[7],62.9 µM
COc1ccc2c(c1)c(CC(=O)O)c(C)n2C(=O)c1ccc(Cl)cc1,Activity,[8],64%
C[C@]12CC[C@H](OS(=O)(=O)O)CC1=CC[C@@H]1[C@@H]2CC[C@]2(C)C(=O)CC[C@@H]12,Activity,[9],196%
CCCCC/C=C\C\C=C/C=C/C=C/[C@@H](SC[C@@H](NC(=O)CC[C@H](N)C(=O)O)C(=O)NCC(=O)O)[C@@H](O)CCCC(=O)O,Activity,[10],72%
CCCN(CCC)S(=O)(=O)c1ccc(C(=O)O)cc1,Activity,[11],76%
C[C@H](CCC(=O)NCC(=O)O)[C@H]1CC[C@H]2[C@@H]3CC[C@@H]4C[C@H](O)CC[C@]4(C)[C@H]3CC[C@]12C,Activity,[12],16%
CN(C)C(=O)CCSC(SCCC(=O)O)c1cccc(/C=C/c2ccc3ccc(Cl)cc3n2)c1 (stereo not drawn),Activity,[13],25%
